Experimental data from ChEMBL document CHEMBL4049434, “Radiolabeled Dibenzodiazepinone-Type Antagonists Give Evidence of Dualsteric Binding at the M2 Muscarinic Acetylcholine Receptor” (J Med Chem, 2017).

Key:
[1] = target: T1, Muscarinic acetylcholine receptor M2 (Homo sapiens) (UniProt P08172); experiment: (§1) Competitive antagonist activity at human muscarinic acetylcholine receptor M2 expressed in HEK293 cells coexpressing HA tagged Galpha-protein qi5 assessed as inhibition of 0.1 uM carbachol-induced IP1 accumulation preincubated for 30 mins followed by carbachol addition measured after 1 hr by HTRF assay; assay type: functional, cell-based
T1 sequence (whole entry): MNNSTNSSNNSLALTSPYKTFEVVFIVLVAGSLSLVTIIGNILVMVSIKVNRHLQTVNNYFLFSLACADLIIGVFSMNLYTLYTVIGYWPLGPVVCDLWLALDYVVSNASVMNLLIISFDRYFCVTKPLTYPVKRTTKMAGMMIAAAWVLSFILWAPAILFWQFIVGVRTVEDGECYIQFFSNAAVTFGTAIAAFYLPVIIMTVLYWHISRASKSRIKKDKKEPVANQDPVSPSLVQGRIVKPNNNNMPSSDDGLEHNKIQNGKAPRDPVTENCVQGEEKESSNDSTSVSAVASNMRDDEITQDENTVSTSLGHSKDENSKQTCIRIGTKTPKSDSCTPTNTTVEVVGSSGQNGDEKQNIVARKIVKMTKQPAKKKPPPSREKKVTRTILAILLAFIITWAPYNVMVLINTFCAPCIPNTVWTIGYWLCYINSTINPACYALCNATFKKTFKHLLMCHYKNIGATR
In short: (§2)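 HEK-293 transiently cotransfected with human M2R and Gαqi5-HA. Cells preincubated 30 min with antagonist, then carbachol added (final 0.1, 0.3, 1 or 10 μM), 1 h at 37 °C. IP1 detected by HTRF (620/670 nm emission, 330 nm excitation). At least four independent experiments, each in duplicate.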

[2] = target: T2, Muscarinic acetylcholine receptor M2 (Homo sapiens, UniProt P08172); experiment: as §1; assay type: functional, cell-based; in short: as §2
T2 sequence (P08172 whole entry): T1 sequence (whole entry)

[3] = target: Muscarinic acetylcholine receptor M3 (Homo sapiens, UniProt P20309); experiment: Displacement of [3H]NMS from human muscarinic acetylcholine receptor M3 expressed in CHOK9 cells after 3 hrs by liquid scintillation counting assay; assay type: cell-based
Chain of Muscarinic acetylcholine receptor M3 (P20309 whole entry): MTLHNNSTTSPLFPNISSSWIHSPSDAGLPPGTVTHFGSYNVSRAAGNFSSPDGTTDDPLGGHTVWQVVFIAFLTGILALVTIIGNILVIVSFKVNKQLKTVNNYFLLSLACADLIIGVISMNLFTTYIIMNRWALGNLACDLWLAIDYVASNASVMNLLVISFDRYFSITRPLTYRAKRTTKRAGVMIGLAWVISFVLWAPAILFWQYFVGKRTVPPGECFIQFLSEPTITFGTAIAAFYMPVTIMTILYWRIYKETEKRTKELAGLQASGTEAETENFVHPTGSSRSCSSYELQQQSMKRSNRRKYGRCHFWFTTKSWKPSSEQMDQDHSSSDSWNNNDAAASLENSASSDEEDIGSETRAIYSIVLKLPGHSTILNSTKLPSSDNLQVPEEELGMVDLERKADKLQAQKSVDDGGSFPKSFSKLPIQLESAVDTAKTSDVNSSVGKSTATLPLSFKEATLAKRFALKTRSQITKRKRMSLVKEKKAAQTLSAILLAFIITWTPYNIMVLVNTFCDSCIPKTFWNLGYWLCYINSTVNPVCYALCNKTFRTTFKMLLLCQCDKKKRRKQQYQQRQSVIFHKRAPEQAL

[4] = target: T1, Muscarinic acetylcholine receptor M2 (Homo sapiens); experiment: Binding affinity to human muscarinic acetylcholine receptor M2 expressed in CHOK9 cells assessed as dissociation half life after 105 mins by liquid scintillation counting assay; assay type: cell-based; conditions: tested as the 3H-labelled form
[5] = target: T2, Muscarinic acetylcholine receptor M2; experiment: Displacement of [3H]UNSW-MK259 from human muscarinic acetylcholine receptor M2 expressed in CHOK9 cells after 3 hrs by liquid scintillation counting assay; assay type: cell-based
[6] = target: T1, Muscarinic acetylcholine receptor M2 (Homo sapiens); experiment: Binding affinity to human muscarinic acetylcholine receptor M2 expressed in live adherent CHOK9 cells after 2 hrs by liquid scintillation counting assay; assay type: cell-based; conditions: tested as the 3H-labelled form
In short: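 Live adherent CHO-hM2 cells in L15 medium with 1% BSA, 23 ± 1 °C, 2 h incubation. Competition at 2 nM radioligand; additional 4, 8, 15 and 30 nM in W84 experiments. […] Saturation data fitted one-site; competition by four-parameter logistic fits; at least three experiments in triplicate.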

[7] = target: T2, Muscarinic acetylcholine receptor M2; experiment: Displacement of [3H]NMS from human muscarinic acetylcholine receptor M2 expressed in CHOK9 cells after 3 hrs by liquid scintillation counting assay; assay type: cell-based; conditions: read-out: pKi (converted)
[8] = target: T3, Muscarinic acetylcholine receptor M5 (Homo sapiens, UniProt P08912); experiment: Displacement of [3H]NMS from human muscarinic acetylcholine receptor M5 expressed in CHOK9 cells after 3 hrs by liquid scintillation counting assay; assay type: cell-based
T3 sequence (P08912 whole entry): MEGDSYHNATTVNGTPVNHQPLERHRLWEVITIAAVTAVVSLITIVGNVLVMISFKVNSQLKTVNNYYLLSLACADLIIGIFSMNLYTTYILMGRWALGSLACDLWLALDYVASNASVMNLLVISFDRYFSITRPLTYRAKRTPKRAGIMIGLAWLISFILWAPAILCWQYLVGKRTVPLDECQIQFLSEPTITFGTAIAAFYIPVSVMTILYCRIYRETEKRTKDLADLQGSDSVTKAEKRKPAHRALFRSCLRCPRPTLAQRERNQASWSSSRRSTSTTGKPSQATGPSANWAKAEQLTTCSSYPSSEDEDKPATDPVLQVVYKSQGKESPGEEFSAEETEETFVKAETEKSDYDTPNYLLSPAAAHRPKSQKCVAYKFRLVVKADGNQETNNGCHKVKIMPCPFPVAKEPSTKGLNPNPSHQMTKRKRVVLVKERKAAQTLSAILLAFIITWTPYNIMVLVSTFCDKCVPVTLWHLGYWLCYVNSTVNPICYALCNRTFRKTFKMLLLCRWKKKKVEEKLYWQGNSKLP

[9] = target: T1, Muscarinic acetylcholine receptor M2 (Homo sapiens); experiment: as §1, with “1” for “0.1”; assay type: functional, cell-based; in short: as §2
[10] = target: T2, Muscarinic acetylcholine receptor M2; experiment: as §1, with “1” for “0.1”; assay type: functional, cell-based; in short: as §2
[11] = target: T2, Muscarinic acetylcholine receptor M2; experiment: Displacement of [3H]UR-AP060 from human muscarinic acetylcholine receptor M2 expressed in CHOK9 cell homogenate after 3 hrs by liquid scintillation counting assay

Structure (SMILES): CCC(=O)NCc1cc(C(=O)NCCNC(=O)CCc2cn(CCCCC3CCN(CC(=O)N4c5ccccc5NC(=O)c5ccccc54)CC3)cn2)cc(C(=O)NCCNC(=O)CCc2cn(CCCCC3CCN(CC(=O)N4c5ccccc5NC(=O)c5ccccc54)CC3)cn2)c1.O=C(O)C(F)(F)F.O=C(O)C(F)(F)F.O=C(O)C(F)(F)F.O=C(O)C(F)(F)F
- inhibition [1]: Dose-dependent effect
- IC50 [2]: 0.0166 µM
- Ki [3]: 0.0155 µM
- T1/2 [4]: 1.1 h
- Ki [5]: 0.000107 µM
- Bmax (disintegrations/minute) [6]: 1200
- Ki [7]: 0.000407 µM
- Ki [8]: 0.0229 µM
- inhibition [9]: Dose-dependent effect
- IC50 [10]: 0.174 µM
- Ki [11]: 0.00105 µM
